≈ marks a conversion by molar mass, not a printed value.
How the values were obtained:
Format in all cases: functional
Pseudomonas aeruginosa [1] = experiment: Antibacterial activity against Pseudomonas aeruginosa assessed as percent cumulative susceptible isolates at minimum inhibitory concentration of 0.06 ug/ml by CLSI broth microdilution method; parameters: scale not given: the % may be the effect or the level left
Enterococcus faecalis [2] = experiment: Antibacterial activity against Enterococcus faecalis assessed as percent cumulative susceptible isolates at minimum inhibitory concentration of 32 ug/ml by CLSI broth microdilution method; parameters: scale not given: the % may be the effect or the level left
[3] = test system: Staphylococcus epidermidis; experiment: Antibacterial activity against methicillin-susceptible Staphylococcus epidermidis assessed as percent cumulative susceptible isolates at minimum inhibitory concentration of 32 ug/ml by CLSI broth microdilution method; parameters: scale not given: the % may be the effect or the level left
Outline: (§1)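 Clinical isolates tested by CLSI broth microdilution using 96-well panels of doubling drug dilutions in cation-adjusted Mueller-Hinton broth with 5% lysed horse blood. MIC was read from these panels. Panel quality control used CLSI ATCC strains, including S. pneumoniae 49619, S. aureus 29213, E. faecalis 29212 and E. coli 25922. Cumulative percentages of isolates were tabulated at each MIC.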

Streptococcus pneumoniae = experiment: Antibacterial activity against Streptococcus pneumoniae assessed as percent cumulative susceptible isolates at minimum inhibitory concentration of 0.5 ug/ml by CLSI broth microdilution method; parameters: scale not given: the % may be the effect or the level left
Staphylococcus aureus [4] = experiment: Antibacterial activity against community-associated methicillin-resistant Staphylococcus aureus assessed as percent cumulative susceptible isolates at minimum inhibitory concentration of 1 ug/ml by CLSI broth microdilution method; parameters: scale not given: the % may be the effect or the level left
Enterococcus faecium [5] = experiment: Antibacterial activity against Enterococcus faecium assessed as percent cumulative susceptible isolates at minimum inhibitory concentration of 1 ug/ml by CLSI broth microdilution method; parameters: scale not given: the % may be the effect or the level left
[6] = test system: Stenotrophomonas maltophilia; experiment: Antibacterial activity against Stenotrophomonas maltophilia assessed as percent cumulative susceptible isolates at minimum inhibitory concentration of 0.5 ug/ml by CLSI broth microdilution method; parameters: scale not given: the % may be the effect or the level left
Enterobacter cloacae = experiment: Antibacterial activity against Enterobacter cloacae assessed as percent cumulative susceptible isolates at minimum inhibitory concentration of 2 ug/ml by CLSI broth microdilution method; parameters: scale not given: the % may be the effect or the level left
Staphylococcus aureus [7] = experiment: Antibacterial activity against community-associated methicillin-resistant Staphylococcus aureus assessed as percent cumulative susceptible isolates at minimum inhibitory concentration of 8 ug/ml by CLSI broth microdilution method; parameters: scale not given: the % may be the effect or the level left; outline: as §1
Staphylococcus aureus [8] = experiment: Antibacterial activity against hospital-associated methicillin-resistant Staphylococcus aureus assessed as percent cumulative susceptible isolates at minimum inhibitory concentration of 1 ug/ml by CLSI broth microdilution method; parameters: scale not given: the % may be the effect or the level left; outline: as §1
Escherichia coli [9] = experiment: Antibacterial activity against Escherichia coli assessed as percent cumulative susceptible isolates at minimum inhibitory concentration of 2 ug/ml by CLSI broth microdilution method; parameters: scale not given: the % may be the effect or the level left
Staphylococcus aureus [10] = experiment: Antibacterial activity against methicillin-susceptible Staphylococcus aureus assessed as percent cumulative susceptible isolates at minimum inhibitory concentration of 0.03 ug/ml by CLSI broth microdilution method; parameters: scale not given: the % may be the effect or the level left
[11] = test system: Staphylococcus epidermidis; experiment: Antibacterial activity against methicillin-resistant Staphylococcus epidermidis assessed as percent cumulative susceptible isolates at minimum inhibitory concentration of […] by CLSI broth microdilution method; parameters: scale not given: the % may be the effect or the level left
Pseudomonas aeruginosa [12] = experiment: Antibacterial activity against Pseudomonas aeruginosa assessed as percent cumulative susceptible isolates at minimum inhibitory concentration of 64 ug/ml by CLSI broth microdilution method; parameters: scale not given: the % may be the effect or the level left
Enterococcus faecalis [13] = experiment: Antibacterial activity against Enterococcus faecalis assessed as percent cumulative susceptible isolates at minimum inhibitory concentration of 0.06 ug/ml by CLSI broth microdilution method; parameters: scale not given: the % may be the effect or the level left
Enterococcus faecalis [14] = experiment: Antibacterial activity against Enterococcus faecalis by CLSI M7-A7 broth microdilution method
Escherichia coli [15] = experiment: Antibacterial activity against Escherichia coli assessed as percent cumulative susceptible isolates at minimum inhibitory concentration of 64 ug/ml by CLSI broth microdilution method; parameters: scale not given: the % may be the effect or the level left
Staphylococcus aureus [16] = experiment: Antibacterial activity against non-levofloxacin susceptible Staphylococcus aureus assessed as percent cumulative susceptible isolates at minimum inhibitory concentration of […] by CLSI broth microdilution method; parameters: scale not given: the % may be the effect or the level left
[17] = test system: Stenotrophomonas maltophilia; experiment: Antibacterial activity against Stenotrophomonas maltophilia assessed as percent cumulative susceptible isolates at minimum inhibitory concentration of […] by CLSI broth microdilution method; parameters: scale not given: the % may be the effect or the level left
Staphylococcus aureus [18] = experiment: Antibacterial activity against hospital-associated methicillin-resistant Staphylococcus aureus assessed as percent cumulative susceptible isolates at minimum inhibitory concentration of 0.06 ug/ml by CLSI broth microdilution method; parameters: scale not given: the % may be the effect or the level left
Staphylococcus aureus [19] = experiment: Antibacterial activity against Levofloxacin-susceptible Staphylococcus aureus assessed as percent cumulative susceptible isolates at minimum inhibitory concentration of […] by CLSI broth microdilution method; parameters: scale not given: the % may be the effect or the level left
Staphylococcus aureus [20] = experiment: Antibacterial activity against non-levofloxacin susceptible Staphylococcus aureus assessed as percent cumulative susceptible isolates at minimum inhibitory concentration of 8 ug/ml by CLSI broth microdilution method; parameters: scale not given: the % may be the effect or the level left
Pseudomonas aeruginosa [21] = experiment: Antibacterial activity against Pseudomonas aeruginosa assessed as percent cumulative susceptible isolates at minimum inhibitory concentration of >=[…] by CLSI broth microdilution method; parameters: scale not given: the % may be the effect or the level left
Klebsiella oxytoca = experiment: Antibacterial activity against Klebsiella oxytoca assessed as percent cumulative susceptible isolates at minimum inhibitory concentration of 1 ug/ml by CLSI broth microdilution method; parameters: scale not given: the % may be the effect or the level left
Enterococcus faecium [22] = experiment: Antibacterial activity against Enterococcus faecium assessed as percent cumulative susceptible isolates at minimum inhibitory concentration of 64 ug/ml by CLSI broth microdilution method; parameters: scale not given: the % may be the effect or the level left
Pseudomonas aeruginosa [23] = experiment: Antibacterial activity against Pseudomonas aeruginosa assessed as percent cumulative susceptible isolates at minimum inhibitory concentration of 256 ug/ml by CLSI broth microdilution method; parameters: scale not given: the % may be the effect or the level left
Staphylococcus aureus [24] = experiment: Antibacterial activity against community-associated methicillin-resistant Staphylococcus aureus assessed as percent cumulative susceptible isolates at minimum inhibitory concentration of 0.5 ug/ml by CLSI broth microdilution method; parameters: scale not given: the % may be the effect or the level left
Escherichia coli [25] = experiment: Antibacterial activity against Escherichia coli assessed as percent cumulative susceptible isolates at minimum inhibitory concentration of 128 ug/ml by CLSI broth microdilution method; parameters: scale not given: the % may be the effect or the level left
Staphylococcus aureus [26] = experiment: Antibacterial activity against Levofloxacin-susceptible Staphylococcus aureus assessed as percent cumulative susceptible isolates at minimum inhibitory concentration of 0.06 ug/ml by CLSI broth microdilution method; parameters: scale not given: the % may be the effect or the level left
Staphylococcus aureus [27] = experiment: Antibacterial activity against methicillin-susceptible Staphylococcus aureus assessed as percent cumulative susceptible isolates at minimum inhibitory concentration of […] by CLSI broth microdilution method; parameters: scale not given: the % may be the effect or the level left
Proteus mirabilis = experiment: Antibacterial activity against Proteus mirabilis assessed as percent cumulative susceptible isolates at minimum inhibitory concentration of >=[…] by CLSI broth microdilution method; parameters: scale not given: the % may be the effect or the level left
Enterococcus faecalis [28] = experiment: Antibacterial activity against Enterococcus faecalis assessed as percent cumulative susceptible isolates at minimum inhibitory concentration of 0.03 ug/ml by CLSI broth microdilution method; parameters: scale not given: the % may be the effect or the level left
Enterococcus faecium [29] = experiment: Antibacterial activity against Enterococcus faecium assessed as percent cumulative susceptible isolates at minimum inhibitory concentration of […] by CLSI broth microdilution method; parameters: scale not given: the % may be the effect or the level left
Staphylococcus aureus [30] = experiment: Antibacterial activity against Levofloxacin-susceptible Staphylococcus aureus assessed as percent cumulative susceptible isolates at minimum inhibitory concentration of 0.03 ug/ml by CLSI broth microdilution method; parameters: scale not given: the % may be the effect or the level left
[31] = Ratio of fAUC (0 to 24 hrs) in in vitro PK/PD model at 750 mg to MIC for community-associated methicillin-resistant Staphylococcus aureus
[32] = test system: Stenotrophomonas maltophilia; experiment: Antibacterial activity against Stenotrophomonas maltophilia assessed as percent cumulative susceptible isolates at minimum inhibitory concentration of 64 ug/ml by CLSI broth microdilution method; parameters: scale not given: the % may be the effect or the level left

C[C@H]1COc2c(N3CCN(C)CC3)c(F)cc3c(=O)c(C(=O)O)cn1c23.C[C@H]1COc2c(N3CCN(C)CC3)c(F)cc3c(=O)c(C(=O)O)cn1c23.O [LEVOFLOXACIN]
Activity (Pseudomonas aeruginosa [1]): 2.2% | Activity (Enterococcus faecalis [2]): 100% | Activity [3]: 100% | Activity (Streptococcus pneumoniae): 69.3% | Activity (Staphylococcus aureus [4]): 32% | Activity (Enterococcus faecium [5]): 10.5% | Activity [6]: 7.7% | Activity (Enterobacter cloacae): 93.1% | Activity (Staphylococcus aureus [7]): 96%

COc1c(N2C[C@@H](C)C[C@H](N)C2)ccc2c(=O)c(C(=O)O)cn(C3CC3)c12 [NEMONOXACIN]
Activity (Staphylococcus aureus [8]): 18.2% | Activity (Escherichia coli [9]): 75.5% | Activity (Staphylococcus aureus [10]): 71.9% | Activity [11]: 33.3% | Activity (Pseudomonas aeruginosa [12]): 95.6% | Activity (Enterococcus faecalis [13]): 18.5% | MIC90 (Enterococcus faecalis [14]): 1 µg/mL (≈ 2.69 µM) | Activity (Escherichia coli [15]): 98.2% | Activity (Staphylococcus aureus [16]): 8.9% | Activity [17]: 3.8% | Activity (Staphylococcus aureus [18]): 3% | Activity (Staphylococcus aureus [19]): 33.8% | Activity (Staphylococcus aureus [20]): 76.2% | Activity (Pseudomonas aeruginosa [21]): 100% | Activity (Klebsiella oxytoca): 100% | Activity (Enterococcus faecium [22]): 84.2% | Activity (Pseudomonas aeruginosa [23]): 99.3% | Activity (Staphylococcus aureus [24]): 92% | Activity (Escherichia coli [25]): 99.3% | Activity (Staphylococcus aureus [26]): 97.1% | Activity (Staphylococcus aureus [27]): 30.5% | Activity (Proteus mirabilis): 100% | Activity (Enterococcus faecalis [28]): 2.5% | Activity (Enterococcus faecium [29]): 28.9% | Activity (Staphylococcus aureus [30]): 78.3% | RatioAUC/MIC [31]: 98 | Activity [32]: 100%

— ChEMBL document CHEMBL1671676, “In vitro activity of nemonoxacin, a novel nonfluorinated quinolone, against 2,440 clinical isolates” (2009)
